PRMT1 FP inh = PRMT1 methyltransferase inhibitors, primary screen, biochemical, fluorescence polarization | Protein arginine N-methyltransferase 1 (Homo sapiens), Q99873 | recombinant PRMT1, activity-based probe fluorescence polarization | inhibition, % at 2.79 µM | hit rate 1.3% among 370,000 | AID 652257, 2013;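 active means inhibition above about 21% made by adding two undisclosed values, limit read from the data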
UHRF1 MBD2 ctr = UHRF1 methylated DNA binding inhibitors, primary screen, counter-screen for MBD2 inhibitor project, biochemical, TR-FRET, human UHRF1, single concentration; UHRF1 binding to methylated oligo; inhibition, % at 4.4 µM; hit rate 0.75% among 370,000; AID 687016, 2013;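 further: UHRF1 SRA domain binding a hemimethylated CpG hairpin DNA probe; 0% = median of test compound wells and 100% = reference inhibitor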
MBD2 inh = inhibitors of MBD2 binding to methylated DNA, primary screen, biochemical, TR-FRET, DNA-binding domain, human; Methyl-CpG-binding domain protein 2 (Homo sapiens), Q9UBB5; MBD2 binding to methylated oligonucleotide; inhibition, % at 4.4 µM; hit rate 0.31% among 370,000; AID 686964, 2013; in the data active means inhibition above about 13%
SIAE inh = human SIAE inhibitors, primary screen, biochemical, fluorescence polarization, FP-Rh probe, 1536-well HTS. Sialate O-acetylesterase (Homo sapiens), Q9HAT2. AID 1053197, 2014. hit rate 0.69% among 370,000. inhibition, % at 9.66 µM. SIAE FP-Rh probe binding;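 active means inhibition above a cutoff: mean of compounds within the control limits plus 3 SD of those, cut at about 17% in these data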;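 further: 0% = plate median of compound wells and 100% = probe without SIAE protein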
TDP2 inh = human TDP2 enzyme inhibitors, primary screen, biochemical, epi absorbance, recombinant enzyme; hit rate 0.34% among 370,000; AID 720702, 2013; Tyrosyl-DNA phosphodiesterase 2 (Homo sapiens), O95551; T5PNP hydrolysis, p-nitrophenol absorbance 415 nm; inhibition, % at 12.8 µM;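 active means inhibition above the mean of all tested compounds plus 3 SD, set per campaign, cut at about 25% in these data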;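 further: 0% = DMSO with enzyme and 100% = buffer with substrate but no TDP2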
Target sequence (O95551 whole entry, looked up): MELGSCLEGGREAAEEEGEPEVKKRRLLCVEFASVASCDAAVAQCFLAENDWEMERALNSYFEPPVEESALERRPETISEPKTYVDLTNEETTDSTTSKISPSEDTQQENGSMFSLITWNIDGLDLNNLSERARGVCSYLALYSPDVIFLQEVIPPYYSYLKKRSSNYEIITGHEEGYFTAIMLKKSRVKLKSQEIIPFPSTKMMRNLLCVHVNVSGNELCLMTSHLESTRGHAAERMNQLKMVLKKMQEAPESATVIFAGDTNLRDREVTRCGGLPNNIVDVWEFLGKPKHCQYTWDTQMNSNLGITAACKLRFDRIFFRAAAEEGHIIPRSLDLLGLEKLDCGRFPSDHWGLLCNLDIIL
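Read-out basis: percent inhibition. System: recombinant human TDP2. Buffer or medium: Mg2+-containing Tris-HCl buffer, pH 7.5. Repeats: single replicate. Timing: reaction 2 h, 37 °C. Benchmarks: high control without enzyme, low control DMSO plus TDP2. Probe or stimulus: 5 mM T5PNP. Doses: 12.8 µM only. Measured by: epi absorbance of p-nitrophenol freed from T5PNP by hydrolysis.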
LEDGF integ inh = blockers of LEDGF/p75-dependent integrase strand transfer – biochemical, TR-FRET, high throughput, primary screen; HIV-1 integrase (with human LEDGF/p75); TR-FRET IN-LEDGF/p75 DNA integration, Eu/Cy5; inhibition, % at 3.7 µM; hit rate 0.64% among 370,000; AID 743269, 2014;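 active means inhibition above the screen-wide mean plus 3 SD, cut at about 13% in these data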;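 further: signal is the Cy5 over europium emission ratio at 671 and 618 nm; 0% = plate median of compound wells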
UHRF1 ctr MBD2 = UHRF1 methylated DNA binding inhibitors, counter-screen for MBD2 inhibitor project, biochemical, TR-FRET, human UHRF1; UHRF1 binding to methylated oligonucleotide; inhibition, % at 4.4 µM; hit rate 25% among 1,000; shares compounds with MBD2 inh; AID 720530, 2013;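 further: UHRF1 SRA domain binding a labeled hemimethylated CpG hairpin DNA; 0% = vehicle only and 100% = reference inhibitor with vehicle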
MBD2 DBD conf = inhibitors of MBD2 binding to methylated DNA, confirmation, biochemical, TR-FRET, DNA-binding domain, human. shares compounds with MBD2 inh. TR-FRET MBD2-DBD binding to methylated oligonucleotide. inhibition, % at 4.4 µM. hit rate 26% among 1,000; in the data active means inhibition above about 14%
* hit, by the source's call; nt = not tested or not shown. A selection: hits, their analogues and other compounds. The true share with any hit is near 3.3%. Unless noted, no stated cut-off is given here; in the data, active means inhibition above about 21%; inactive means the rest.

SMILES | PRMT1 FP inh | UHRF1 MBD2 ctr | MBD2 inh | SIAE inh | TDP2 inh | LEDGF integ inh | UHRF1 ctr MBD2 | MBD2 DBD conf
COc1ccc(C)cc1NC(=O)c1cccc(C(=O)Nc2cc(C)ccc2OC)c1 | 14 | -1 | 74* | -5 | 7 | -5 | 0 | 0
COc1ccc(NC(=O)c2sc3nc(N4CCOCC4)c4c(c3c2N)CC(C)(C)OC4)cc1 | 10 | -5 | 1 | 4 | 10 | 3 | nt | nt
CCOC(=O)[C@H]1[C@H]2COc3ccccc3[C@@H]2N2C(=O)c3ccccc3NC(=O)[C@@]12C | 3 | 20 | 18* | 1 | -1 | 0 | 7 | 3
Cc1ccc2nc(-c3cccc(Cl)c3)c(Cc3ccsc3)n2c1 | 4 | 20 | 13* | 0 | 2 | -1 | 9 | 5
O=C(CCc1ccc(O)cc1)c1c(O)cc(O)cc1O | 4 | 0 | 3 | -10 | -6 | 5 | nt | nt
COC(=O)N/N=C/c1ccc(OC(=O)/C=C/c2ccco2)cc1 | 1 | 0 | -6 | 2 | -2 | 5 | nt | nt
Cc1ccc(-n2nc(C)cc2NC(=O)c2ccc(C)s2)cc1 | 0 | -2 | 34* | -2 | 0 | 0 | 5 | 6
CC(=O)c1cccc(NC(=O)CN(c2cccc(F)c2)S(C)(=O)=O)c1 | -1 | 1 | 2 | -3 | 3 | 0 | nt | nt
Cc1cc(C)c(OCC(=O)OCC(=O)NNC(=O)c2ccccc2F)c(C)c1 | -1 | 3 | 22* | -1 | 7 | -7 | 5 | 2
C[C@@H]1COc2cc(Br)ccc2S(=O)(=O)N1Cc1cn(Cc2ccc(Br)cc2)nn1 | 0 | -1 | 2 | 0 | 0 | -1 | nt | nt
COC(=O)[C@]12C[C@H](CC(=O)NCc3cccs3)C(=O)N(Cc3ccc(Cl)cc3Cl)C1=C[C@H](C1CCCC1)O[C@@H]2C | -1 | -1 | 1 | 5 | -12 | -1 | nt | nt
O=C(NC(Cc1ccccc1)C(=O)O)/C(=C\c1ccccc1F)NC(=O)c1ccccc1 (stereo not drawn) | 1 | -2 | -2 | 2 | 8 | 2 | nt | nt
CCOC(=O)[C@@]12CCCC3=C1N(CCC3)C(=O)[C@H]2CC(=O)NCCCN1CCCC1=O | 2 | -3 | 0 | -4 | 2 | -4 | nt | nt
OC[C@@H](O)C(O)[C@@H](O)CO (stereo partly drawn) | 21 | 13 | 22* | -2 | 7 | 0 | 6 | 3
S=c1[nH]nc(-c2cc(-c3ccccc3)n[nH]2)n1N=Cc1cccc(OCc2ccccc2)c1 | 9 | 0 | -2 | -4 | -3 | -2 | nt | nt
CSc1nc2ccccc2n1Cc1cccc([N+](=O)[O-])c1 | -2 | -2 | 16* | 1 | 2 | -1 | 6 | 0
Cc1ccc(C(=O)N/C(=C\c2ccccc2)C(=O)OCc2ccccc2)cc1 | 5 | 14 | 14* | -6 | 7 | 0 | 6 | 4
O=C(O)c1ccc2c(c1)C(=O)/C(=C\c1ccco1)C2=O | 34* | 88* | 28* | -6 | 2 | 79* | 38* | 0
CC(NC(=O)CSC1=NCCS1)c1ccccc1 (stereo not drawn) | 3 | 6 | 0 | -3 | -9 | 2 | nt | nt

Compound activity: PubChem BioAssay, The Scripps Research Institute Molecular Screening Center
